Experiment [1] has as its target Urokinase-type plasminogen activator (Homo sapiens, UniProt P00749). In words: Inhibition of urokinase-type plasminogen activator using Glt-Gly-Arg-AMC as substrate by spectrofluorometry.
The nature of experiment [2]: Inhibition of trypsin using tosyl-Gly-Pro-Lys-pNA as substrate by spectrophotometry.
Another experiment has as its system U-87MG ATCC. In words: Cytotoxicity against human U87 cells by lactate dehydrogenase assay. Format: functional, cell-based. The procedure, abridged:
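Cytotoxicity was read as release of cytosolic LDH from dying cells, following the kit manufacturer's protocol.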

The target in the next experiment is Plasminogen (Homo sapiens, UniProt P00747). The experiment in a line: Inhibition of plasmin using tosyl-Gly-Pro-Lys-pNA as substrate by spectrophotometry.
Chain of Plasminogen (P00747 97-580 limits assumed): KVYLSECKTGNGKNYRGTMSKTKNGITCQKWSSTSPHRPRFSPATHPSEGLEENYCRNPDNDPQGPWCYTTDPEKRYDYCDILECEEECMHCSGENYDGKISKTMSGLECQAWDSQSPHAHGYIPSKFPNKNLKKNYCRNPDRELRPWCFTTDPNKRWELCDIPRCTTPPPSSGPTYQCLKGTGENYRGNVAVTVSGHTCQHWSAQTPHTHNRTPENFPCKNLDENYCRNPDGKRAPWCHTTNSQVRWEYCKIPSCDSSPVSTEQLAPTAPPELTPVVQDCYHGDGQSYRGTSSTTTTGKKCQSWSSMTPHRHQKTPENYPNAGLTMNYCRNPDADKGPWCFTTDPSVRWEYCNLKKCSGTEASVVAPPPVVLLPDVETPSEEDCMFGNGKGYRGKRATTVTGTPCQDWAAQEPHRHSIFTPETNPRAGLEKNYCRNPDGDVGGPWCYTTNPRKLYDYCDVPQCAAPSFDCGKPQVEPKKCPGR
Chain of Plasminogen (P00747 581-810 limits assumed): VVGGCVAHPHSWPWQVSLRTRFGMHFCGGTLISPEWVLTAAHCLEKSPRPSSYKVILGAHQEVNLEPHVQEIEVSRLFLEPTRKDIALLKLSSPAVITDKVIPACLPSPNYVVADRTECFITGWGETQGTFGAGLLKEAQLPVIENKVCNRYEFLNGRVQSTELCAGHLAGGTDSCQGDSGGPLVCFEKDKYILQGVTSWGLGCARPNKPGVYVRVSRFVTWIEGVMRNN
The target in experiment [3] is Tissue-type plasminogen activator (Homo sapiens, UniProt P00750). The experiment in a line: Inhibition of tPA using CH3SO2-D-HHT-Gly-Arg-pNA as substrate by spectrophotometry.
Chain of Tissue-type plasminogen activator (P00750 whole entry): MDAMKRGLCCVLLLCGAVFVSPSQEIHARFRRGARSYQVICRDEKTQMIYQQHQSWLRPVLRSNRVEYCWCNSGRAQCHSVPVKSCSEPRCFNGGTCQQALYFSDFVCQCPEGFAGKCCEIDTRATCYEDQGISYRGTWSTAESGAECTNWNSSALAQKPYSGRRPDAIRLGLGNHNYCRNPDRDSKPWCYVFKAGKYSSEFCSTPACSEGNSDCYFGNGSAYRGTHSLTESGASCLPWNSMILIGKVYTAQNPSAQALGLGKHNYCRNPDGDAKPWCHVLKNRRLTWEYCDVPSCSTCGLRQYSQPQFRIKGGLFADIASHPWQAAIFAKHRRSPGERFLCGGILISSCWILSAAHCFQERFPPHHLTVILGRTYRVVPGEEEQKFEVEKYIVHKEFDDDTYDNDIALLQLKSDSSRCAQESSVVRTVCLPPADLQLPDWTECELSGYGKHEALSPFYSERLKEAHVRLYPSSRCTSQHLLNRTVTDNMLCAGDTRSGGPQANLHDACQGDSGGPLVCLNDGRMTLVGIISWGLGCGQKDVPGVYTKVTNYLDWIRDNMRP
Experiment [4] can be described thus: Cytotoxicity against human U87 cells at 250 uM after 24 hrs by lactate dehydrogenase assay. It is filed as functional, U-87MG ATCC. The procedure, abridged: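 Human U87 glioma cells seeded at ten thousand per well and exposed to drug for 24–48 h at 37°C under 5% CO2. Cell death was read as cytosolic lactate dehydrogenase released from dying cells, assayed following the kit manufacturer's protocol.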

Experiment [5] can be described thus: Cytotoxicity against human U87 cells at 250 uM after 72 hrs by lactate dehydrogenase assay. It is filed as functional, U-87MG ATCC. A digest of the protocol: (§1)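 Cell death was scored as cytosolic LDH released into the medium, using the kit manufacturer's LDH protocol.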
Experiment [6] can be described thus: Cytotoxicity against human U87 cells at 100 uM after 72 hrs by lactate dehydrogenase assay. Format: functional, U-87MG ATCC. Conditions: in the assay text read “24 hrs” for “72 hrs”. A digest of the protocol:
as §1

These results are taken from ChEMBL document CHEMBL2010781, “2-Amidino analogs of glycine-amiloride conjugates: inhibitors of urokinase-type plasminogen activator” (Bioorg Med Chem Lett, 2012).

Activity calls are given as the source filed them. No cut-off for these calls is given here.

The term IC50 denotes the concentration that inhibits the measured activity by half. A lower IC50 goes with greater potency. For the compound `NC(N)=NC(=O)c1ncc(NCC(=O)O)nc1N`, the 50% inhibitory concentration (IC50) in experiment [1] is 47 µM; in experiment [2], over 250 µM; on Plasminogen, over 250 µM; in experiment [3], over 250 µM. Moreover, the outcome with U-87MG ATCC was inactive.
For `N=C(NO)c1nc(Cl)c(NCC(=O)OCc2ccccc2)nc1N`, the concentration for half-maximal inhibition (IC50) in experiment [1] is 74 µM; at Plasminogen it was over 250 µM; in experiment [3] it was 200 µM.
On to `N=C(N)NC(=O)c1nc(Cl)c(NCC(=O)O)nc1N`, for which the half-maximal inhibitory concentration (IC50) is 17 µM in experiment [1], over 250 µM in experiment [2], over 250 µM at Plasminogen and over 250 µM in experiment [3]. For the same compound, the outcome with U-87MG ATCC was inactive.
Regarding `N/C(=N\O)c1nc(Cl)c(NCC(=O)O)nc1N`, in experiment [2], the 50% inhibitory concentration (IC50) was over 250 µM. For the same compound, the outcome in the experiment with U-87MG ATCC was inactive.
In experiment [4], `N=C(N)NC(=O)c1nc(Cl)c(N)nc1N` [AMILORIDE] showed an Activity of 50%. Further, the half-maximal inhibitory concentration (IC50) is over 250 µM in experiment [2], over 250 µM against Plasminogen and 220 µM in experiment [3].
With `NC(=O)c1nc(Cl)c(NCC(=O)OCc2ccccc2)nc1N`, the IC50 in experiment [1] is 69 µM; in experiment [2], over 250 µM; in experiment [3], over 250 µM.
With `N=C(N)c1nc(Cl)c(NCC(=O)O)nc1N`, the IC50 was 237 µM in experiment [1], over 250 µM in experiment [2] and over 250 µM in experiment [3]. The result in the experiment on U-87MG ATCC was inactive.
As for `N=C(NO)c1ncc(NCC(=O)O)nc1N`, the half-inhibitory concentration (IC50) is 279 µM in experiment [1] and over 250 µM in experiment [3].
For `N/C(=N\O)c1nc(Cl)c(NCC(=O)OCc2ccccc2)nc1N`, the IC50 in experiment [2] was over 250 µM. Besides, the outcome in the experiment on U-87MG ATCC was inactive.
`N/C(=N\O)c1ncc(NCC(=O)O)nc1N`: in experiment [2], the 50% inhibitory concentration (IC50) is over 250 µM. In addition, the result with U-87MG ATCC was inactive.
For the compound `N=C(NO)c1nc(Cl)c(NCC(=O)O)nc1N`, the IC50 was 231 µM in experiment [1], over 250 µM against Plasminogen and over 250 µM in experiment [3].
For the compound `N=C(N)c1nc(Cl)c(NCC(=O)OCc2ccccc2)nc1N`, the half-maximal inhibitory concentration (IC50) in experiment [1] was 4 µM; in experiment [2] it was over 250 µM; against Plasminogen, over 250 µM; in experiment [3], 200 µM. The same compound gave an Activity in experiment [5] of 50%.
Take `N=C(N)c1ncc(NCC(=O)O)nc1N`: the IC50 in experiment [1] was 212 µM; in experiment [2], over 250 µM; on Plasminogen, over 250 µM; in experiment [3], over 250 µM. Besides, in the experiment on U-87MG ATCC, the outcome was inactive.
With `NC(N)=NC(=O)c1nc(Cl)c(NCC(=O)OCc2ccccc2)nc1N`, the IC50 in experiment [1] is 3 µM; in experiment [2], over 250 µM; on Plasminogen it was over 250 µM; in experiment [3], over 190 µM. Also, the Activity in experiment [6] is listed as 50%.
